Source: ChEMBL document CHEMBL2021817, “Synthesis and anti-norovirus activity of pyranobenzopyrone compounds” (Bioorg Med Chem Lett, 2012)

Key:
[1] = tested on: Norovirus; experiment: Antiviral activity against Norovirus infected in human HG23 cells assessed as inhibition of viral replication after 24 hrs by RT-PCR analysis; format: functional; conditions: HG23, 24 h, read-out: ED50 (the source's name)
Method in brief: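 Norwalk virus replicon-bearing HG23 cells were used one day after seeding, at 80-90% confluence. They were exposed to a range of compound concentrations from 0 (DMSO mock) to 10 µM. NV genome levels were quantified by real-time qRT-PCR. ED50 was taken as the concentration that lowered NV genome levels by 50%.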

[2] = Cytotoxicity against human HG23 cells after 48 hrs; format: cell-based; conditions: read-out: TD50
Method in brief: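 HG23 cells (Norwalk virus replicon-harboring) were exposed to a concentration series from 0 (mock, DMSO) to 200 µM. Viability was read with a commercial cell cytotoxicity assay kit after 48 h of treatment, and the median toxic dose (TD50) was calculated from it.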

[3] = Therapeutic index, ratio of TD50 for human HG23 cells to ED50 for Norovirus; format: cell-based; conditions: read-out: Ratio TD50/ED50
Method in brief: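 TI was taken as TD50 over ED50, both measured in HG23 replicon cells. For ED50, one-day-old cells at 80-90% confluence were treated with 0 (mock, DMSO) to 10 µM, and replicon genome levels were quantified by real-time qRT-PCR at 48 h. For TD50, cells were treated with 0 to 200 µM and read with a cytotoxicity kit at 48 h.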

| Compound | EC50 [1] | CC50 at 48 h [2] | selectivity ratio [3] |
| --- | --- | --- | --- |
| CC(=O)OCc1cc(CNCC(C)[C@H]2CCC3=Cc4c(cc(C)oc4=O)O[C@H]3C2)c2ccccc2n1 (mixture of isomers) | 9.7 µM | – | – |
| Cc1cc2c(c(=O)o1)C=C1CC[C@H](C(C)CNCc3cc(CO)nc4ccccc34)C[C@@H]1O2 (mixture of isomers) | 9.5 µM | – | – |
| Cc1cc2c(c(=O)o1)C=C1CC[C@H](C(C)CNCc3cccc4cccnc34)C[C@@H]1O2 (mixture of isomers) | > 10 µM | > 160 µM | > 16 |
| Cc1cc2c(c(=O)o1)C=C1CC[C@H](C(C)CNCc3ccc4ccccc4n3)C[C@@H]1O2 (mixture of isomers) | 3.4 µM | > 200 µM | > 58.8 |
| Cc1cc2c(c(=O)o1)C=C1CC[C@H](C(C)CNCc3cc(C)c4ccccc4n3)C[C@@H]1O2 (mixture of isomers) | 5.3 µM | > 200 µM | > 40 |
| Cc1ccc2nccc(CNCC(C)[C@H]3CCC4=Cc5c(cc(C)oc5=O)O[C@H]4C3)c2c1 (mixture of isomers) | 3.4 µM | 61.2 µM | 18 |
| Cc1ccc2nc(CNCC(C)[C@H]3CCC4=Cc5c(cc(C)oc5=O)O[C@H]4C3)ccc2c1 (mixture of isomers) | 8.1 µM | 83.7 µM | 10.3 |
| Cc1cc2c(c(=O)o1)C=C1CC[C@H](C(C)CN)C[C@@H]1O2 (mixture of isomers) | > 10 µM | > 200 µM | – |
| Cc1cc(CNCC(C)[C@H]2CCC3=Cc4c(cc(C)oc4=O)O[C@H]3C2)c2ccccc2n1 (mixture of isomers) | 8.2 µM | – | – |
| Cc1cc2c(c(=O)o1)C=C1CC[C@H](C(C)CNCc3ccnc4c3ccc3ccccc34)C[C@@H]1O2 (mixture of isomers) | 5.3 µM | > 200 µM | > 40 |
| Cc1cc2c(c(=O)o1)C=C1CC[C@H](C(C)CNCc3ccnc4ccccc34)C[C@@H]1O2 (mixture of isomers) | 2.4 µM | 96.4 µM | 40.2 |
| Cc1cc2c(c(=O)o1)C=C1CC[C@H](C(C)CNCc3ccc4ncccc4c3)C[C@@H]1O2 (stereo not given in full) | 8.1 µM | – | – |
| Cc1cc2c(c(=O)o1)C=C1CC[C@H](C(C)CNCc3ccncc3)C[C@@H]1O2 (mixture of isomers) | 9.6 µM | – | – |
| Cc1cc2c(c(=O)o1)C=C1CC[C@H](C(C)CNC(=O)c3ccnc4ccccc34)C[C@@H]1O2 (stereo not given in full) | 5.5 µM | 104 µM | 18.8 |
| Cc1cc2c(c(=O)o1)C=C1CC[C@H](C(C)CNCc3cc(C4OCOCO4)nc4ccccc34)C[C@@H]1O2 (mixture of isomers) | 8.4 µM | – | – |
| Cc1cc2c(c(=O)o1)C=C1CC[C@H](C(C)CNCc3cccnc3)C[C@@H]1O2 (mixture of isomers) | 4.1 µM | > 200 µM | > 50 |
